Calls of active or inactive are those of the source. The calls are words filed in the database; no cut-off is given here.
Columns and labels:
Acetylcholinesterase [1] = molecular target: T1, Acetylcholinesterase (Homo sapiens, UniProt P22303); experiment: Inhibition of human erythrocyte AChE using acetylthiocholine iodide as substrate preincubated for 10 mins followed by substrate addition and measured for 10 mins by DTNB reagent based Ellman's method; type: tissue-based
Cholinesterase [2] = molecular target: Cholinesterase (Homo sapiens, UniProt P06276); experiment: Inhibition of human serum BChE using butyrylthiocholine iodide as substrate preincubated for 10 mins followed by substrate addition and measured for 10 mins by DTNB reagent based Ellman's method; type: cell-free
Method in brief: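 Enzyme is BChE from human serum, 0.02 units/ml in 0.1% gelatin pH 7.4, preincubated with compound 10 min at 37 °C. Then 0.1 M phosphate containing 340 µM DTNB and 550 µM BTCI added. A412 followed 10 min at 37 °C. DMSO ≤1%. IC50 from nonlinear log-inhibitor fit, n=3.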

[3] = Antioxidant activity assessed as DPPH radical scavenging activity at 20 uM after 30 mins under dark condition by DPPH assay relative to control; type: functional
Method in brief: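 Test compound at 20 µM (solution strength) mixed with 0.5 mM DPPH solution and kept in the dark for 30 min. Absorbance read at 517 nm. % inhibition = (A0−At)/A0 × 100. Ascorbic acid used as standard. Run in triplicate.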

[4] = Effective permeability of compound in PBS buffer at pH 7.4 at 25 ug/ml incubated for 20 hrs by PAMPA-BBB assay
[5] = Acute toxicity in Swiss albino mouse assessed as convulsion at 500 mg/kg, po measured for 14 days; type: organism-based; conditions: in vivo, 336 h, time 14 day
Method in brief: (§1)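 Adult male Swiss albino mice, 25-30 g, dosed orally following OECD 423 at various doses up to 500 mg/kg. Watched at 30 min, 2 h, 4 h and 24 h for autonomic and behavioural changes. Followed for 14 days for tremors, convulsions, salivation, diarrhea, lethargy, sleep and coma.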

Mus musculus [6] = experiment: Ex vivo inhibition of Swiss mouse brain AChE using ACTI as substrate at 10 mg/kg, po administered once daily for 7 days and administered with scopolamine at 30 mins after compound challenge on 7th day and measured on day 7 by Ellman's method; type: functional, organism-based; conditions: time 7.0 day
Method in brief: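 Male Swiss albino mice dosed p.o. daily for 7 days in 0.3% CMC. Scopolamine 0.5 mg/kg i.p. given 30 min after the day-7 dose. Brain homogenate supernatant incubated with 0.1 M phosphate pH 7.4 and DTNB for 10 min at 37 °C. ATCI then added from a 7.5 mM stock. A412 followed for 10 min. Expressed as ACh hydrolysed/min/mg protein (Lowry).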

Mus musculus [7] = experiment: Antioxidant activity in scopolamine-induced memory impairment Swiss albino mouse model assessed as reduction in scopolamine-induced oxidative stress by measuring decrease in malondialdehyde level at 10 mg/kg, po administered once daily for 7 days and administered with scopolamine at 30 mins after compound challenge on 7th day by TBARS assay; type: functional, organism-based; conditions: time 7.0 day
Method in brief: (§2)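 Male Swiss albino mice, six per group. Compound suspended in 0.3% w/v CMC, given p.o. once daily for 7 days. Scopolamine HBr 0.5 mg/kg i.p., in water, given 30 min after dosing on day 7. After behavioural tests, whole brain homogenised in 10 mM PBS pH 7.4 and supernatant used. Protein by Lowry method. For MDA (TBARS), supernatant incubated 2 h at 37 °C, TCA-precipitated, heated with 0.67% thiobarbituric acid at 50 °C for 10 min, A532, expressed as moles MDA/mg protein. For nonprotein thiol (Sedlak–Lindsay), TCA supernatant in Tris-EDTA pH 8.9 reacted with DTNB, A412 within 5 min, expressed as µM/mg protein.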

[8] = Acute toxicity in Swiss albino mouse assessed as sleep at 500 mg/kg, po measured for 14 days; type: organism-based; conditions: in vivo, 336 h, time 14 day; method in brief: as §1
Mus musculus [9] = experiment: Antioxidant activity in scopolamine-induced memory impairment Swiss albino mouse model assessed as reduction in scopolamine-induced oxidative stress by measuring increase in SOD level at 10 mg/kg, po administered once daily for 7 days and administered with scopolamine at 30 mins after compound challenge on 7th day; type: functional, organism-based; conditions: time 7.0 day
Method in brief: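 Same mouse dosing and brain supernatant preparation as the oxidative-stress assays. For SOD, supernatant mixed with reagent containing 0.1 mM EDTA, 24 µM NBT and 50 mM Na2CO3, plus hydroxylamine hydrochloride. Assay at pH 10.2, absorbance read at 560 nm.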

Mus musculus [10] = experiment: Reversal of scopolamine-induced memory cognitive memory impairment in po dosed Swiss albino mouse assessed as increase in spontaneous alteration rate administered once daily for 7 days and administered with scopolamine at 30 mins after compound challenge on 7th day and measured for 5 mins on day 7 by Y-maze test; type: functional, organism-based; conditions: dose mg/kg 2.5-10, time 7.0 day
Method in brief: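 Male Swiss albino mice, six per group. Compound given p.o. in 0.3% CMC daily for 7 days, at 2.5, 5 or 10 mg/kg. Scopolamine 0.5 mg/kg i.p. given 30 min after the day-7 dose. Each mouse placed in a three-arm Y-maze and arm entries and alternations recorded over 5 min. % alternation = alternations/(total entries−2) × 100.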

[11] = Acute toxicity in Swiss albino mouse assessed as diarrhea at 500 mg/kg, po measured for 14 days; type: organism-based; conditions: in vivo, 336 h, time 14 day; method in brief: as §1
Mus musculus [12] = experiment: Reversal of scopolamine-induced memory cognitive memory impairment in po dosed Swiss albino mouse assessed as increase in transfer latency time administered once daily for 7 days and administered with scopolamine at 30 mins after compound challenge on 7th day and measured during acquisition trial on day 7 by passive avoidance test; type: functional, organism-based; conditions: dose mg/kg 2.5-10, time 7.0 day
Method in brief: (§3)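 Dosing as for the Y-maze: p.o. in CMC daily for 7 days, scopolamine 0.5 mg/kg i.p. on day 7, six mice per group. Apparatus is a two-compartment lit/dark box. Acquisition begins 5 min after scopolamine, with the mouse held in the lit side for 30 s. Latency to enter the dark side recorded as transfer latency time. No foot shock in the retention trial.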

Mus musculus [13] = experiment: Antioxidant activity in scopolamine-induced memory impairment Swiss albino mouse model assessed as reduction in scopolamine-induced oxidative stress by measuring increase in total non-protein thiol level at 10 mg/kg, po administered once daily for 7 days and administered with scopolamine at 30 mins after compound challenge on 7th day; type: functional, organism-based; conditions: time 7.0 day; method in brief: as §2
[14] = Acute toxicity in Swiss albino mouse assessed as mortality at 500 mg/kg, po observed for 24 hrs; type: organism-based; conditions: in vivo; method in brief: as §1
[15] = Acute toxicity in Swiss albino mouse assessed as lacrimation at 500 mg/kg, po observed for 24 hrs; type: organism-based; conditions: in vivo; method in brief: as §1
[16] = Acute toxicity in Swiss albino mouse assessed as salivation at 500 mg/kg, po measured for 14 days; type: organism-based; conditions: in vivo, 336 h, time 14 day; method in brief: as §1
[17] = Acute toxicity in Swiss albino mouse assessed as feeding behavior at 500 mg/kg, po observed for 24 hrs; type: organism-based; conditions: in vivo; method in brief: as §1
Acetylcholinesterase [18] = molecular target: T1, Acetylcholinesterase; experiment: Non-competitive inhibition of human erythrocyte AChE using acetylthiocholine iodide as substrate at 0.15 to 0.6 uM preincubated for 10 mins followed by substrate addition and measured for 10 mins by Ellman's method based Line-weaver Burk plot analysis; type: tissue-based
Mus musculus [19] = experiment: Reversal of scopolamine-induced memory cognitive memory impairment in po dosed Swiss albino mouse assessed as increase in transfer latency time administered once daily for 7 days and administered with scopolamine at 30 mins after compound challenge on 7th day and measured during retention trial on day 7 by passive avoidance test; type: functional, organism-based; conditions: dose mg/kg 2.5-10, time 7.0 day; method in brief: as §3
Acetylcholinesterase [20] = molecular target: T1, Acetylcholinesterase; experiment: Inhibition of human AChE-induced amyloid beta(1 to 42) aggregation at Abeta:compound concentration ratio of 1:2 incubated for 48 hrs by thioflavin-T fluorescence method
Method in brief: (§4)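 Aβ1-42 (10 µM) incubated with hAChE ([…]) with or without compound (5, 10 and 20 µM) at 37 °C for 48 h, DMSO below 1%. ThT then added at 5 µM. Fluorescence read at ex 485/em 528 nm. % inhibition taken from intensities with vs without inhibitor. Run in triplicate.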

[21] = Acute toxicity in Swiss albino mouse assessed as tremor at 500 mg/kg, po measured for 14 days; type: organism-based; conditions: in vivo, 336 h, time 14 day; method in brief: as §1
in vitro = conditions: human, SH-SY5Y cells
Acetylcholinesterase [22] = molecular target: T1, Acetylcholinesterase; experiment: Inhibition of human AChE-induced amyloid beta(1 to 42) aggregation incubated for 48 hrs by thioflavin-T fluorescence method; conditions: dose microM 5-20, time 48.0 hrs; method in brief: as §4
SH-SY5Y = experiment: Neuroprotection against amyloid beta (25 to 35)-induced toxicity in human SH-SY5Y cells assessed as cell viability at 10 uM preincubated for 2 hrs followed by incubation with amyloid beta (25 to 35) for 24 hrs relative to control; type: functional; conditions: time 26 hrs, read-out: Activity
Acetylcholinesterase [23] = molecular target: Acetylcholinesterase (Electrophorus electricus, UniProt O42275); experiment: Inhibition of recombinant Electric eel AChE incubated for 15 mins by amplex red reagent based fluorescence assay
Cholinesterase [24] = molecular target: Cholinesterase (Equus caballus, UniProt P81908); experiment: Inhibition of equine serum BChE using butyrylthiocholine iodide as substrate incubated for 30 mins followed by substrate addition and measured for 20 mins by Ellman's method
Sequence of Cholinesterase (Equus caballus, UniProt P81908) (P81908 whole entry): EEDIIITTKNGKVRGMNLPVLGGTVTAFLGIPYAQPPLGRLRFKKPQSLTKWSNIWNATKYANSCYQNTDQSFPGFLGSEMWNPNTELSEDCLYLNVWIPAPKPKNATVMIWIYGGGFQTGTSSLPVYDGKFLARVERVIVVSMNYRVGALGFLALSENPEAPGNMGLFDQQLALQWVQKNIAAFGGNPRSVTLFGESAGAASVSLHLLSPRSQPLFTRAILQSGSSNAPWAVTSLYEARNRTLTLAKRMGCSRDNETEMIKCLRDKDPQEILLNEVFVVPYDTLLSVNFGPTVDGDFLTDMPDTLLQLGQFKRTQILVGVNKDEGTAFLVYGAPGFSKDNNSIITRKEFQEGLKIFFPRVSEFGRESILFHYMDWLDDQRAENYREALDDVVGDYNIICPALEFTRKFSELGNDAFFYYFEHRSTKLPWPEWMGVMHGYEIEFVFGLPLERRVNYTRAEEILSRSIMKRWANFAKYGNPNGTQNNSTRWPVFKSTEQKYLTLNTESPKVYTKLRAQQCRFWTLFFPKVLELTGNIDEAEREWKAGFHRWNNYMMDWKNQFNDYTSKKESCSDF

Sequence of Cholinesterase (Homo sapiens, UniProt P06276) (P06276 whole entry): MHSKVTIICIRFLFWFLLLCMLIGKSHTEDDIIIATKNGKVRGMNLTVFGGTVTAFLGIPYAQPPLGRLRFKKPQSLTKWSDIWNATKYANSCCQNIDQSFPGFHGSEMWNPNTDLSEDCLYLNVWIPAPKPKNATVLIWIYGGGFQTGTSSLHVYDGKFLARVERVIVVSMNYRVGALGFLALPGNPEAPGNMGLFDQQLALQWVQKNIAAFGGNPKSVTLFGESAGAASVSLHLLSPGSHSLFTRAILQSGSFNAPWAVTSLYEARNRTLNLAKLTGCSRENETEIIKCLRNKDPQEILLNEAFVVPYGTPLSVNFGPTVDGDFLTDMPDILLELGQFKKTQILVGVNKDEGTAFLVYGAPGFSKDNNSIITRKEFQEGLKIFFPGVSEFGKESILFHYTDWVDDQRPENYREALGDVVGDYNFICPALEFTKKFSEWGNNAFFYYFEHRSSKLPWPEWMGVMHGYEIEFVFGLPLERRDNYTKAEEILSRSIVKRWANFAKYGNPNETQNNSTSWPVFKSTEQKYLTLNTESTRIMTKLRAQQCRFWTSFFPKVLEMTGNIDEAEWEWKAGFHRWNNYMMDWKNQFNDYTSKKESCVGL
T1 sequence (P22303 whole entry): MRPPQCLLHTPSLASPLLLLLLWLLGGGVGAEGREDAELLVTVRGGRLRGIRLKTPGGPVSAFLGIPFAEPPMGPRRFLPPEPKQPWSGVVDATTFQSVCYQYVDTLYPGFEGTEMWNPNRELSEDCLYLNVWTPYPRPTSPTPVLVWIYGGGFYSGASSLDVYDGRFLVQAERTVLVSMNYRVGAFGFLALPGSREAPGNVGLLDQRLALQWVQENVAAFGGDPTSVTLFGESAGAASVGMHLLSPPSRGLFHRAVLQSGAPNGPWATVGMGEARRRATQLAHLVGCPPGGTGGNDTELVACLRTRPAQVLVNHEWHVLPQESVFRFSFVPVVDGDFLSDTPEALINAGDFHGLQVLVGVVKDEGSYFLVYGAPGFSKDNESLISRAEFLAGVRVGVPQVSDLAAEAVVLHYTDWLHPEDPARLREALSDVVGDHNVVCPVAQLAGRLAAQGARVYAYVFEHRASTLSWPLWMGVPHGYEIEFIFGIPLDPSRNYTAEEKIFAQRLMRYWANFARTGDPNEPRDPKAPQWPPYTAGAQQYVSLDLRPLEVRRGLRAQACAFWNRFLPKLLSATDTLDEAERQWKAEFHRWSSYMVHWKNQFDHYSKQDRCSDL
Sequence of Acetylcholinesterase (Electrophorus electricus, UniProt O42275) (O42275 whole entry): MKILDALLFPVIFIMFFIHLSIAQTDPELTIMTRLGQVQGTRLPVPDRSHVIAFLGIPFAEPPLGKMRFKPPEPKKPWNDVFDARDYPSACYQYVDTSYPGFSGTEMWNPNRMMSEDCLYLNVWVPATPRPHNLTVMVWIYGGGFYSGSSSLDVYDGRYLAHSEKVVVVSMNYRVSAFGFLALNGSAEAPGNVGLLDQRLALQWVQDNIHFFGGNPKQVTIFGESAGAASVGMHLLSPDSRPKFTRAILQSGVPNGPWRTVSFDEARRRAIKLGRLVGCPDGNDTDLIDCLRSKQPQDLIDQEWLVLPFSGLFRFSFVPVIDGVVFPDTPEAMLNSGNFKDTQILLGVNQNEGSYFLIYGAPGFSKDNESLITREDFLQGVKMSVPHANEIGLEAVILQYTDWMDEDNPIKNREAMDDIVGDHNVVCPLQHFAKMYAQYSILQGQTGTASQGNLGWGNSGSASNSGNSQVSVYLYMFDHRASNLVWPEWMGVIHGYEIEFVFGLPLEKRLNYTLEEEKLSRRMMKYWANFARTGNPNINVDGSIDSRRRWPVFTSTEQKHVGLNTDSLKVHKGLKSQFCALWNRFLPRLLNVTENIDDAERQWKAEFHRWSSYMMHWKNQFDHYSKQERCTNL

Compound | IC50 (Acetylcholinesterase [1]) | IC50 (Cholinesterase [2]) | inhibition [3] | other results
Clc1ccc(-c2nnc(Nc3ncccn3)o2)cc1 | 2.88 µM | > 50.1 µM | 46.2% | 
COc1ccc(-c2nnc(Nc3ncccn3)o2)cc1 | 1.55 µM | > 50.1 µM | 45.8% | 
Fc1ccc(-c2nnc(Nc3ncccn3)o2)cc1 | 2.4 µM | > 50.1 µM | 41.9% | 
Brc1cccc(-c2nnc(Nc3ncccn3)o2)c1 | 3.31 µM | 20.4 µM | 47.9% | 
Brc1ccc(-c2nnc(Nc3ncccn3)o2)cc1 | 3.72 µM | 22.9 µM | 47.8% | 
O=[N+]([O-])c1ccc(-c2nnc(Nc3ncccn3)o2)cc1 | > 5.01 µM | > 50.1 µM | < 20% | 
O=C1O[C@H]([C@@H](O)CO)C(O)=C1O |  |  | 64.6% | 
COc1cc(-c2nnc(Nc3ncccn3)o2)cc(OC)c1OC | 1.23 µM | > 50.1 µM | 57.7% | Papp at 20 h, 25 ug/ml [4]: 4.21 ×10⁻⁶ cm/s
Oc1ccccc1-c1nnc(Nc2ncccn2)o1 | > 5.01 µM | > 50.1 µM | 58.8% | 
COc1ccc(-c2nnc(Nc3ncccn3)o2)cc1OC | 1.91 µM | > 50.1 µM | 49.5% | 
O=[N+]([O-])c1ccccc1-c1nnc(Nc2ncccn2)o1 | 3.39 µM | > 50.1 µM | 51.8% | 
c1cnc(Nc2nnc(-c3cccc4ccccc34)o2)nc1 | 0.302 µM | 12 µM | 60% | Activity [5]: Non-Toxic; inhibition (Mus musculus [6]): Active; Activity (Mus musculus [7]): Active; Activity [8]: Non-Toxic; Activity (Mus musculus [9]): Active; Activity (Mus musculus [10]): Dose-dependent effect; Activity [11]: Non-Toxic; Activity (Mus musculus [12]): Dose-dependent effect; Activity (Mus musculus [13]): Active; Papp at 20 h, 25 ug/ml [4]: 5.82 ×10⁻⁶ cm/s; Activity [14]: Non-Toxic; Activity [15]: Non-Toxic; Activity [16]: Non-Toxic; Activity [17]: Non-Toxic; Ki (Acetylcholinesterase [18]): 0.17 µM; Activity (Mus musculus [19]): Dose-dependent effect; inhibition (Acetylcholinesterase [20]): Active; Activity [21]: Non-Toxic; IC50 at 24 h (in vitro): 79.4 µM; inhibition (Acetylcholinesterase [22]): Dose-dependent effect
Clc1ccccc1-c1nnc(Nc2ncccn2)o1 | > 5.01 µM | > 50.1 µM | < 20% | 
Brc1ccc(CSc2nnc(CSc3nc4ccccc4s3)o2)cc1 |  |  |  | viability at 10 µM (SH-SY5Y): 95.7%
Cc1ccc(-c2nnc(Nc3ncccn3)o2)cc1 | 1.62 µM | > 50.1 µM | < 20% | 
Oc1ccc(-c2nnc(Nc3ncccn3)o2)cc1 | 1.74 µM | > 50.1 µM | 63.4% | Papp at 20 h, 25 ug/ml [4]: 3.23 ×10⁻⁶ cm/s
C#CCOc1ccc(-c2cc(-c3ccc(OCCN4CCOCC4)cc3)nc(N)n2)cc1 |  |  |  | IC50 (Acetylcholinesterase [23]): 0.304 µM; IC50 (Cholinesterase [24]): 0.666 µM
COc1cc2c(cc1OC)C(=O)C(CC1CCN(Cc3ccccc3)CC1)C2 (configuration not stated) |  |  | < 20% | 
c1ccc(-c2nnc(Nc3ncccn3)o2)cc1 | 2.04 µM | > 50.1 µM | 51.4% | 

Source: ChEMBL document CHEMBL4699439, “Design and development of novel N-(pyrimidin-2-yl)-1,3,4-oxadiazole hybrids to treat cognitive dysfunctions” (Bioorg Med Chem, 2019)
